# Columns and labels:
# [1] = target: Thymidine phosphorylase (Escherichia coli K-12) (UniProt P07650); test: Inhibition of Escherichia coli thymidine phosphorylase at 1 mM incubated for 20 mins at room temperature followed by 5 mins incubation at 90 degC by HPLC analysis
# In short: (§1)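 Enzyme from E. coli, combined with thymidine and orthophosphate in Tris buffer. Phosphonic acid added at 1 mM or 100 μM. Incubated 20 min at room temperature, then 5 min at 90 °C. Thymidine separated from thymine by HPLC and percent inhibition calculated.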
# [2] = target: Thymidine phosphorylase (Escherichia coli K-12) (UniProt P07650); test: Inhibition of Escherichia coli thymidine phosphorylase at 100 uM incubated for 20 mins at room temperature followed by 5 mins incubation at 90 degC by HPLC analysis; in short: as §1
# [3] = Inhibition of thymidine phosphorylase
# Thymidine phosphorylase = Thymidine phosphorylase (Escherichia coli K-12, UniProt P07650); test: Competitive inhibition of Escherichia coli thymidine phosphorylase incubated for 20 mins at room temperature followed by 5 mins incubation at 90 degC by Lineweaver-Burk plot analysis
# Sequence of Thymidine phosphorylase (P07650 whole entry): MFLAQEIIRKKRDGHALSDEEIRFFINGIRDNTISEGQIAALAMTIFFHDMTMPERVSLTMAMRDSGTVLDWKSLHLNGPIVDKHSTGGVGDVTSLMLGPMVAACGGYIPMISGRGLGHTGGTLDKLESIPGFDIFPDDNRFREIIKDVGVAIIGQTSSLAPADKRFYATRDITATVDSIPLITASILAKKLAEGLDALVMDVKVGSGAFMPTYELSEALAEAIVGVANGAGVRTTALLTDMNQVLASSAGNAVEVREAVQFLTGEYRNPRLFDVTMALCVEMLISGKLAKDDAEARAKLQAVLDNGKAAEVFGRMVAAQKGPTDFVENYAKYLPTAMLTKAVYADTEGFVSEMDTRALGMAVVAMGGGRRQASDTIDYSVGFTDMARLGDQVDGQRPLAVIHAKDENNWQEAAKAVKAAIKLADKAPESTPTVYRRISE
# Sequence of Thymidine phosphorylase (Escherichia coli K-12) (P07650 whole entry, looked up): as the sequence (P07650 whole entry) above
inhibition [1] [%],inhibition [2] [%],Ki [3] [µM],Ki (Thymidine phosphorylase) [µM],Structure (SMILES)
78,40,–,–,Cc1cn(CCCCSCCCCC(F)(F)P(=O)(O)O)c(=O)[nH]c1=O
25,4,–,–,Nc1nc(O)c2ncn(CCCC(F)(F)P(=O)(O)O)c2n1
23,0,–,–,Cc1cn(CCCCP(=O)(O)O)c(=O)[nH]c1=O
86,55,–,–,Cc1cn(CCCCCCCCCC(F)(F)P(=O)(O)O)c(=O)[nH]c1=O
88,56,–,–,Cc1cn(CCCCCCCCCCCC(F)(F)P(=O)(O)O)c(=O)[nH]c1=O
–,15,–,–,Cc1cn(CCCCCCCCP(=O)(O)O)c(=O)[nH]c1=O
61,20,–,–,O=c1[nH]c(=O)n(CCCCC(F)(F)P(=O)(O)O)cc1Br
–,64,142,142,Nc1c(Br)c(=O)[nH]c(=O)n1CCCCCCCCP(=O)(O)O
44,15,–,–,O=c1ccn(CCCCC(F)(F)P(=O)(O)O)c(=O)[nH]1
69,29,–,–,O=P(O)(O)C(F)(F)CCCn1cc(Cn2cnc3c(O)ncnc32)nn1
85,55,–,–,Cc1cn(CCCCCCCCC(F)(F)P(=O)(O)O)c(=O)[nH]c1=O
36,0,–,–,Cc1cn(CCSCCCCC(F)(F)P(=O)(O)O)c(=O)[nH]c1=O
74,34,–,–,Nc1nc(O)c2ncn(CCCCC(F)(F)P(=O)(O)O)c2n1
–,–,2,–,Cc1cn(C[C@@H](CO)OCP(=O)(O)O)c(=O)[nH]c1=O
–,–,2,–,Cc1cn(C[C@@H](C)OCP(=O)(O)O)c(=O)[nH]c1=O
76,35,–,–,Nc1nc(O)c2ncn(Cc3cn(CCCCC(F)(F)P(=O)(O)O)nn3)c2n1
68,15,–,–,Cc1cn(CCCCC(F)(F)P(=O)(O)O)c(=O)[nH]c1=O
25,9,–,–,O=P(O)(O)C(F)(F)CCCCn1cnc2c(O)ncnc21
76,35,–,–,O=P(O)(O)C(F)(F)CCCCn1cc(Cn2cnc3c(O)ncnc32)nn1
51,4,–,–,Cc1cn(CCCC(F)(F)P(=O)(O)O)c(=O)[nH]c1=O
–,–,2,–,Cc1cn(C[C@@H](CF)OCP(=O)(O)O)c(=O)[nH]c1=O
79,22,–,–,O=c1ccn(Cc2cn(CCCCC(F)(F)P(=O)(O)O)nn2)c(=O)[nH]1
–,–,54,54,O=P(O)(O)CCCCCCCCn1ccc2c(O)nc(O)nc21
90,43,–,–,Cc1cn(CCCSCCCCC(F)(F)P(=O)(O)O)c(=O)[nH]c1=O
79,36,–,–,Cc1cn(Cc2cn(CCCC(F)(F)P(=O)(O)O)nn2)c(=O)[nH]c1=O
29,9,–,–,Cc1cn(Cc2cn(CC(F)(F)P(=O)(O)O)nn2)c(=O)[nH]c1=O
–,–,0.035,–,N=C1CCCN1Cc1[nH]c(=O)[nH]c(=O)c1Cl [TIPIRACIL]
86,38,–,–,Cc1cn(CCCCCCSCCCCC(F)(F)P(=O)(O)O)c(=O)[nH]c1=O
90,68,–,58,Cc1cn(Cc2cn(CCCCC(F)(F)P(=O)(O)O)nn2)c(=O)[nH]c1=O
95,52,–,–,Cc1cn(CC(I)CC(F)(F)P(=O)(O)O)c(=O)[nH]c1=O (centres undefined)

Structure (SMILES),inhibition [1] [%],inhibition [2] [%],Ki [3] [µM],Ki (Thymidine phosphorylase) [µM]
Nc1[nH]c(=O)[nH]c(=O)c1Br,100,71,–,–
